EBNA-1 inhibitor – blocks EBNA-1 binding to DNA. EBNA-1 DNA binding, fluorescence polarization. inhibition, % at 14.8 µM. 0.34% of 300,000 active. AID 1950; in the data active = inhibition above about 28%
PABP polyA inh – PABP-poly(A) binding inhibition. 1% of 290,000 active. inhibition, % at 35 µM. AID 2014. PABP-poly(A) RNA binding, fluorescence polarization. P11940;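 also: calls also rest on retests at 20 µM and on dose response follow-up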
Target sequence (P11940 whole entry, looked up): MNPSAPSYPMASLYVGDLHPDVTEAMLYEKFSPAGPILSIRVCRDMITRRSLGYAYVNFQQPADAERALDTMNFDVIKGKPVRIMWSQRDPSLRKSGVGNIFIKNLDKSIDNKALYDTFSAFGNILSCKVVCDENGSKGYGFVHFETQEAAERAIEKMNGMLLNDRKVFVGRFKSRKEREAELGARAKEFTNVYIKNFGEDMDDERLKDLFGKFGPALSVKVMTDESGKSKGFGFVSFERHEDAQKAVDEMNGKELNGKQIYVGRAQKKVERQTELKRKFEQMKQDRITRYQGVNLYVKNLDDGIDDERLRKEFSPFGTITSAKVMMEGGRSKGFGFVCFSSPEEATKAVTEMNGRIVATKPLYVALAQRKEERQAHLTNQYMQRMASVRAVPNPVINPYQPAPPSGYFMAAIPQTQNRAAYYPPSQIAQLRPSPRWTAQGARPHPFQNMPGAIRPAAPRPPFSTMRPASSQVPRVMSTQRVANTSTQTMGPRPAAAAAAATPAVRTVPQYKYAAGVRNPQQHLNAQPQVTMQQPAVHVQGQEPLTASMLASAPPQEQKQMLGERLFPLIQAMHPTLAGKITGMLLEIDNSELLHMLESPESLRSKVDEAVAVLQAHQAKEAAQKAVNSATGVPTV
NS3 helicase inh – inhibitors of Hepatitis C virus NS3 helicase. NS3 helicase DNA unwinding, Cy5 molecular beacon fluorescence. AID 1800. inhibition, % at 10.9 µM. 0.56% of 290,000 active;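 active = inhibition above the mean of all tested compounds plus 3 SD, set per campaign, cut at about 35% in these data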;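 also: 0% = DMSO wells and 100% = thioflavine S control wells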
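test system = hepatitis C virus NS3 helicase domain fragment enzyme | reagent = annealed dual-labelled DNA beacon duplex, ATP-started | times = 1 h at 25 °C | detection = Cy5 fluorescence, 0 and 60 min reads | read-out basis = percent inhibition from t60/t0 fluorescence ratio | control set = DMSO and thioflavine S | replication = one well per compound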
ZTA DNA inh – ZTA (EBV) inhibition in EBNA-1 counter-screen; ZTA-DNA binding, fluorescence polarization; inhibition, % at 11 µM; 0.15% of 320,000 active; in the data active = inhibition above about 33%
eIF4H FP inh – inhibitors of RNA binding by human eIF4H | Q15056 | eIF4H fluorescence polarization binding assay | inhibition, % at 35 µM | 0.94% of 290,000 active;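 also: calls also rest on retests at 20 µM and on dose response follow-up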
MLLE-PAM2 inh – blocks PAM2 peptide binding to the PABP1 MLLE domain; P11940; inhibition, % at 20 µM; GST-MLLE / FITC-PAM2 fluorescence polarization; 0.36% of 360,000 active; in the data active = inhibition above about 35%, passing the limit was not always enough;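 also: plate controls were DMSO wells with GST-MLLE for no effect and wells lacking GST-MLLE protein for full effect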
* marks the source's active call; other numbers are inactive results; ? = inconclusive; / = no result shown; + = active, no number; ! = not active in a repeat. Rows were chosen to be rich in hits. Some 2.1% of all compounds tested hit in one or more screens of this group. Unless noted, no rule for the calls is given here.

SMILES	EBNA-1 inhibitor	PABP polyA inh	NS3 helicase inh	ZTA DNA inh	eIF4H FP inh	MLLE-PAM2 inh
S=C(Nc1cccc2ccccc12)Nc1cccc2ccccc12	/	/	/	/	/	12
COc1cc(/C=C2/C(=O)NN(c3cccc(C)c3)C2=O)cc([N+](=O)[O-])c1O	14	29	20	13	11	-4
O=C(CCCN1C(=O)c2ccccc2C1=O)Nc1nnc(C2CC2)s1	1	59*	-6	16	+	-28
Cc1ccc(-n2c(SCC(=O)O)nc3sc4c(c3c2=O)CCCC4)cc1	-23	2	16	2	7	10
O=[N+]([O-])c1cc2cccnc2c2ncccc12	4	-6	-3	1	-8	-8
CS(=O)(=O)NCCSCc1ccccc1	-5	-6	6	-11	-4	0
O=C(NCCn1ccc2ccccc21)C1CCCCC1	-10	6	-5	-18	2	-16
CCN(c1ccccc1)S(=O)(=O)c1cc(C(=O)O)ccc1C	-3	26*	16	5	53*	-12
COc1ccc(C2=NC(=O)/C(=C\c3cc(OC)c(OC)c(OC)c3)O2)cc1	17	-6	2	-4	-6	61*
Cc1ccc(NC(=O)C(=O)NCC2OCCc3ccccc32)cc1 (stereo not given)	-7	3	6	6	-2	1
N#CCCn1cc(/C=N/NC(N)=S)c(-c2ccc(-c3ccccc3)cc2)n1	-16	86	-16	-3	1.9*	-35
C=CCN1C(=O)/C(=C/c2ccc(O)cc2)S/C1=N/c1nccs1	-6	3	8	-9	-8	-99
COc1ccc(C(NC(C)=O)c2cc(Cl)c3cccnc3c2O)cc1OC (stereo not given)	10	-7	4	-11	11	1
NC(=S)n1[nH]c(-c2ccc([N+](=O)[O-])cc2)c(N=Nc2ccc(Cl)cc2)c1=O	/	6.3*	15	/	?	38
COc1ccc(C2C3=C(N=C4SCC(=O)N42)c2ccccc2CC3)cc1OC (stereo not given)	-4	11	2	-3	-4	-6
CCN(CC(=O)Nc1c(F)cccc1F)C(=O)CNC(=O)c1ccc2c(c1)OCO2	8	58*	-5	2	42	6
O=C(COC(=O)CCC(NC(=O)OCc1ccccc1)C(=O)OCC(=O)Nc1ccccc1)Nc1ccccc1 (stereo not given)	1	59*	-14	-22	-1	-4
CC1CCN(C(=O)CSc2nncn2-c2ccccn2)CC1	0	-13	-4	5	-8	39*
O=c1cc2c(=O)oc3cc(O)c(O)oc3c2c(O)c1O	/	96*	15	/	92*	30
NC(=O)CSCc1nc2ccccc2s1	-10	54*	6	-1	55*	24
CCOC(=O)N1CCN(C(=O)CSc2nnc(C3COc4ccccc4O3)o2)CC1 (stereo not given)	-2	0	3	9	0	13
Oc1c(Br)cc(/C=N/Nc2ccc(Cl)nn2)cc1Br	-11	23	17	-18	-11	-9
CC(=O)O[C@H]1CC(C)(C)C(=C=C/C(C)=C/C=C/C(C)=C/C=C/C=C(C)/C=C/C=C(\C)C(=O)C[C@@]23O[C@]2(C)C[C@@H](O)CC3(C)C)[C@](C)(O)C1	3	16	/	-2	-7	/
Cc1c(C(=O)OCC2CCCO2)[nH]c2c1C(=O)CC(c1ccco1)C2 (stereo not given)	2	43*	18	-7	90*	0
Cc1cccc(NC(=O)CCc2nnc3ccc(NCc4ccco4)nn23)n1	-2	32	7	4	80*	4
SMILES	EBNA-1 inhibitor	PABP polyA inh	NS3 helicase inh	ZTA DNA inh	eIF4H FP inh	MLLE-PAM2 inh
COc1ccc(NS(=O)(=O)c2cc(NC(=O)/C=C/c3cccs3)ccc2N2CCOCC2)cc1	73*	-5	-5	-18	-3	1
O=C(OCc1cc(=O)n2c(n1)sc1ccccc12)c1ccc(O)cc1	-10	5	30	6	79*	1
O=C(O)c1ccccc1C(=O)Nc1ccc(Br)c2cccnc12	5	11	1	3	19	-17
Cc1sc2nc3ccc(NCc4ccco4)nn3c(=O)c2c1C	11	25	7	18	24	41*
O=C1NC(c2ccco2)Nc2sc3c(c21)CCN(Cc1ccccc1)C3 (stereo not given)	6	124*	1	10	116*	-74
COc1ccc([C@]2(C(C)C)ON(c3ccccc3C(F)(F)F)C2=O)cc1	/	/	/	8	/	-2
COc1ccc(OC)c(N/C(C)=C/C(=O)c2ccncc2)c1	-9	29*	-9	-12	?	-4
COc1ccc(CN(CCC(c2ccccc2)c2ccco2)C(=O)c2ccco2)cc1 (stereo not given)	-3	-4	25	6	-9	-16
CC1=CC(=O)C(Sc2ccc(C)cc2)=CC1=O	/	/	/	/	/	35*
O=C(N/N=C\c1c(O)ccc2ccccc12)c1ccc(S(=O)(=O)N2CCCCC2)cc1	6	54*	3	1	64*	-155
CN(C)CCCN1C(=O)c2cccc3c([N+](=O)[O-])ccc(c23)C1=O	6	4	11	18	?	57*
Brc1ccc(Nc2nc3ccccc3n3nnnc23)cc1	-1	87*	-9	6	79*	/
CN1C(=O)c2ccc(N3CCCC3)cc2C1=O	2	78*	16	-16	72*	10
CC1CCCCN1CC(=O)Nc1sccc1C#N (stereo not given)	12	59*	4	9	75*	-22
Nc1cccc2c(=O)c3ccccc3[nH]c12	-6	92*	25	4	92*	-51
CC(/C=C1\SC(=S)N(NC(=O)c2ccc(C)cc2)C1=O)=C\c1ccccc1	0	0	9	-2	-7	-37
CC(C)(C)CN1CCNC(=O)C1CC(=O)N1CCOc2ccccc2C1 (stereo not given)	-9	-8	-10	6	-2	16
CSc1ccccc1-c1nnc(NC(=O)Cc2ccccc2)o1	-3	/	-5	2	/	5
O=c1cc(-c2ccccc2)nc(SCc2ccc(F)cc2)[nH]1	8	79	-2	-9	+	-5
COc1ccc(NC(=O)CSc2nnc(NC(C)=O)s2)c([N+](=O)[O-])c1	2	2	6	9	2	37*
CCC[n+]1c2ccccc2cc2ccccc21	-11	67*	19	-11	0	-79
O=C(Cn1c2ccc(F)cc2c2nc3n(c(=O)c21)CCS3)N1CCCC1	-14	-14	-2	-12	4	11
CCCCCOC(=O)Nc1ccc(S(=O)(=O)Nc2cccc([N+](=O)[O-])c2)cc1	-5	4	6	-10	4	3
NC(=O)N1c2ccccc2CC(=O)c2ccccc21	-11	21*!	4	-12	71*!	61*
Cc1ccccc1NC(=O)c1sc2nc3c(c(-c4ccco4)c2c1N)CCC3	4	58*	28	18	88*	14
CCCCSc1nnc2c(n1)OC(C(=O)c1ccccc1)Nc1ccccc1-2 (stereo not given)	/	14	6	/	6	/
COc1ccccc1C(=O)Nc1ccc(S(=O)(=O)N2CCC(C)CC2)cc1	10	-4	-12	12	-8	7
